Data taken from paper PMC8596699 (Chemmedchem, 2021).

Target: T1, DMT1 (SLC11A2) (Homo sapiens, UniProt P49281)
T1 sequence (P49281 1-568): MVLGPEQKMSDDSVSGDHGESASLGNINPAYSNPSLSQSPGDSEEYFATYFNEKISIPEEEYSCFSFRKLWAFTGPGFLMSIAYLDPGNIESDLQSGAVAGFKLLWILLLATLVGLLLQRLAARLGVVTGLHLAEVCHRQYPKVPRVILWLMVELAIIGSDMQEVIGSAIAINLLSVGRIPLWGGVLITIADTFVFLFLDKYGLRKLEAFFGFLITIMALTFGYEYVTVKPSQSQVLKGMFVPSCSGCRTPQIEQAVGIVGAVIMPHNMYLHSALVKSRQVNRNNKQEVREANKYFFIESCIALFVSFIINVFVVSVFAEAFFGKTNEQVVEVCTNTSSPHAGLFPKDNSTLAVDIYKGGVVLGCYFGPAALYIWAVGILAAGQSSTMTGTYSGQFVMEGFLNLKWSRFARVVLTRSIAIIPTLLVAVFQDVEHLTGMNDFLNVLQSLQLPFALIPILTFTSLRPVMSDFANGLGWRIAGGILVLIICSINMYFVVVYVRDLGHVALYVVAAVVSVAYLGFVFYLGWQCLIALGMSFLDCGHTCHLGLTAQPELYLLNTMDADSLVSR
Test: Radioactive 55Fe uptake assay in HEK293 cells stably overexpressing DMT1
Assay type: cell-based
Summary of the method: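 HEK293 cells stably expressing human DMT1 (pIRES2 DsRed-Express2, geneticin 500 μg/mL) were seeded at 50,000 cells/well for 24 h. Cells were preincubated 5 min in uptake buffer, pH 5.5, with a range of test compound. ⁵⁵Fe²⁺ (1 μM) with ascorbate and unlabelled Fe²⁺ was then added for 15 min at room temperature. After ice-cold washes, uptake was read by scintillation counting as % of DMSO control. IC50 came from a 4-parameter logistic fit (two experiments in triplicate), and LE was derived from IC50.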

- IC50: 525 ± 65 µM
- ligand efficiency LE (from DMT1 IC50): 0.35 kcal^.mol^−1
Compound: CC1CCc2sc(C(=O)O)cc2C1 (centres unmarked) [compound 2]
